Measurements of several laboratories.
Protocols differ between the studies behind these lines.
Target: Transient receptor potential cation channel subfamily M member 6 (TRPM6, Homo sapiens, UniProt Q9BX84)

With CNC(=O)[C@@H]1CC[C@@H](n2c(-c3ccc4cnccc4c3)nc3ccc(C(=O)NCc4cccc(C(N)=O)c4)cc32)C1 the remaining binding was 83% (binding, competition with immobilised ligand; 1 µM).
With N[C@H]1CCN(c2nccc(-c3cnn4ncccc34)n2)C1 the remaining binding was 91% (binding; 1 µM).
O=C(NS(=O)(=O)c1ccc(NCC2CCOCC2)c([N+](=O)[O-])c1)c1ccc(N2CCN(Cc3ccc(C(F)(F)F)cc3-c3ccc(Cl)cc3)CC2)cc1Oc1cnc2[nH]ccc2c1 has a remaining binding of 89% (cell-free assay, competition with immobilised ligand; 1 µM).
O=C(c1ccc(Nc2ncc(Cl)c(-c3cc4ccccc4s3)n2)cc1)N1CCC(N2CCCC2)CC1 has a remaining binding of 100% (binding, competition with immobilised ligand; 1 µM).
For C[C@H]1CCN(c2nccc(-c3cnn4ncccc34)n2)C1, the remaining binding was 94% (binding; 1 µM).
For COc1cnc(Nc2cccc(S(N)(=O)=O)c2)nc1N1CCN(c2ccccc2)C(=O)C1, the remaining binding was 93% (binding, competition with immobilised ligand; 1 µM).
The remaining binding of COc1ccc2c(c1)O[C@@H](c1ccc(OC)c(OC)c1)C[C@H]2NC(=O)C1(c2ccc3c(c2)OC(F)(F)O3)CC1 is reported as 82% (cell-free assay, competition with immobilised ligand; 1 µM).
F[C@@H]1CCN(c2nccc(-c3cnn4ncccc34)n2)C1 has a remaining binding of 100% (binding; 1 µM).
FC(F)(F)Oc1cccc(-c2cnc3ccc(-c4ccncc4)nn23)c1 has a remaining binding of 84% (binding, competition with immobilised ligand; 5 µM).
The remaining binding of CN([C@@H]1CCc2c(CC(=O)O)c3cc(S(C)(=O)=O)ccc3n2C1)S(=O)(=O)c1ccc(F)cc1 is reported as 74% (cell-free assay, competition with immobilised ligand; 1 µM).
For CN(C)c1nccc(-c2cnn3ncccc23)n1, the remaining binding was 100% (binding; 1 µM).
Cc1nc(C2CCN(C(=O)c3ccc(OC(F)(F)F)cc3N)CC2)c2ncc(N3CCN(C)CC3)cc2n1 gave a remaining binding of 100% (cell-free assay, competition with immobilised ligand; 1 µM).
The remaining binding of O=C(c1ccc(Nc2ncc(Cl)c(-c3ccc(Cl)s3)n2)cc1)N1CCC(N2CCCC2)CC1 is reported as 100% (binding, competition with immobilised ligand; 1 µM).
For c1cncc(-c2cccc(Nc3nccc(NC4CCCCC4)n3)c2)c1, the remaining binding was 97% (binding, competition with immobilised ligand; 10 µM).
For CC1CCCN1c1nccc(-c2cnn3ncccc23)n1 (stereo not drawn), the remaining binding was 100% (binding; 1 µM).
For Nc1ncc2c(n1)-c1c([nH]c3ccc(C#CC4CC4)cc13)CCCC2, the remaining binding was 75% (binding, competition with immobilised ligand; 1 µM).
Cc1c[nH]c2nccc(Oc3c(F)cc(Nc4cc(Cl)nc(N)n4)cc3F)c12 gave a remaining binding of 83% (cell-free assay, competition with immobilised ligand; 0.1 µM).
With CN(C)c1ncc(F)c(-c2cnn3ncccc23)n1 the remaining binding was 100% (binding; 1 µM).
CN(C)C(=O)Cn1cc(-c2nc([C@@](C)(c3ccc(-c4cnc(N)nc4)cc3)C3CC3)no2)cn1 gave a remaining binding of 78% (cell-free assay, competition with immobilised ligand; 1 µM).
O=C(NCCCN1CCOCC1)c1ccc(Nc2nccc(-c3cc4ccccc4s3)n2)cc1 gave a remaining binding of 100% (binding, competition with immobilised ligand; 1 µM).
O=C(Nc1c[nH]nc1C(=O)NC1CCNCC1)c1cc(F)cc(F)c1 gave a remaining binding of 88% (binding, competition with immobilised ligand; 1 µM).
